Experimental data from ChEMBL document CHEMBL4359872, “Identification of potent triazolylpyridine nicotinamide phosphoribosyltransferase (NAMPT) inhibitors bearing a 1,2,3-triazole tail group” (Eur J Med Chem, 2019).
Values after ≈ are worked out from the molar mass of the structure shown. Active and inactive are the calls of the source. No cut-off for these calls is given here.

Columns and labels:
[1] = tested on: SH-SY5Y; assay: Cytotoxicity against human SH-SY5Y cells measured after 48 hrs by MTT assay; type: cell-based
[2] = molecular target: Nicotinamide phosphoribosyltransferase (Homo sapiens) (UniProt P43490); assay: Inhibition of NAMPT in human SH-SY5Y cells assessed as reduction in NAD levels at 100 nM measured after 16 hrs by diaphorase and resazurin dye based fluorescence assay relative to control; type: cell-based
Nicotinamide phosphoribosyltransferase (Homo sapiens), sequence (P43490 whole entry, looked up): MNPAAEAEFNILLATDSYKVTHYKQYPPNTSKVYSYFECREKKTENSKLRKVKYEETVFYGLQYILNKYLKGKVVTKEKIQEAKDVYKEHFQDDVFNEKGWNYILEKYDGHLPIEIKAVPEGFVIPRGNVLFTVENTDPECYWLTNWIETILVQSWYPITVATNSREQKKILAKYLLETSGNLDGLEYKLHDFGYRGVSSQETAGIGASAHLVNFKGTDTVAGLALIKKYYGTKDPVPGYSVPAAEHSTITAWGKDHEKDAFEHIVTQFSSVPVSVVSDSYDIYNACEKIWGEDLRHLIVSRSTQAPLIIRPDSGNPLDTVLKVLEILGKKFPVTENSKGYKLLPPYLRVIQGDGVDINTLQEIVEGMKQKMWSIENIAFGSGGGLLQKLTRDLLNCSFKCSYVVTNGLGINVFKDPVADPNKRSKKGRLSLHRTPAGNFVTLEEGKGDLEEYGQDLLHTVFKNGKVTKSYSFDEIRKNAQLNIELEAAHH
How it was run: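 SH-SY5Y cells treated at 100 nM for 16 h, then NAD level reduction measured as % of control. Mean ± SD of two independent experiments (n = 6).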

[3] = molecular target: Nicotinamide phosphoribosyltransferase (Mus musculus, UniProt Q99KQ4); assay: Inhibition of recombinant mouse wild-type NAMPT expressed in bacterial expression system using PRPP as substrate in presence of mouse NMNAT-3 measured for 1 hr by fluorescence assay
Nicotinamide phosphoribosyltransferase, sequence (Q99KQ4 whole entry): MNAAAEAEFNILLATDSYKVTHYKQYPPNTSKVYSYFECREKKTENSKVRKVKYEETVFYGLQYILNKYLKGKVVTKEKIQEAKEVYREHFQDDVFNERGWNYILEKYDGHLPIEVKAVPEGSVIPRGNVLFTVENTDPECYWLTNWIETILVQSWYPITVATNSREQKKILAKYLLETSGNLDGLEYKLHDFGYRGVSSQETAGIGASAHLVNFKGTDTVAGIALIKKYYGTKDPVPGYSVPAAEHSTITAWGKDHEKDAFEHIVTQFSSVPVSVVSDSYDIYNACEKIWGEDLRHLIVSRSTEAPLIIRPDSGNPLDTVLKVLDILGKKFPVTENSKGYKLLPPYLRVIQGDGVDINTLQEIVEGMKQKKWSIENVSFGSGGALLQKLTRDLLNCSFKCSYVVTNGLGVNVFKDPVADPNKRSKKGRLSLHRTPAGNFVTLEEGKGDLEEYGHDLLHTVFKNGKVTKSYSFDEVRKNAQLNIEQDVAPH
How it was run: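 In vitro NAMPT enzymatic assay run as concentration-response curves, with IC50 derived from the curves. Mean ± SD of three independent experiments (n = 6).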

[4] = Cytotoxicity against human SH-SY5Y cells assessed as cell viability at 1 uM measured after 48 hrs by MTT assay relative to control; type: cell-based; settings: read-out: Activity
[5] = Permeability across apical side to basolateral side in human Caco2 cells at 30 uM after 4 hrs by HPLC analysis; type: ADME, cell-based; settings: caco-2, 4 h
How it was run: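 Caco-2 monolayer used to measure apical-to-basal transfer, reported as % permeability and Papp. Terbutaline served as the positive control; n = 3.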

[6] = Kinetic aqueous solubility of the compound in 80:20 PBS/acetonitrile solution at 200 to 500 uM by HTS assay; type: physicochemical; settings: read-out: Kinetic_solubility
[7] = Selectivity ratio of EC50 for cytotoxicity against human SH-SY5Y cells to IC50 for recombinant mouse wild-type NAMPT expressed in bacterial expression system; type: cell-based
[8] = Toxicity in Crl:CD Sprague-Dawley rat retina at 200 mg/kg, po administered once daily for 5 days via gavage by hematoxylin and eosin staining based microscopic analysis; type: organism-based; settings: in vivo, 120 h
[9] = tested on: 4T1; assay: Antitumor activity against mouse 4T1 cells implanted in BALB/c mouse assessed as reduction in tumor weight at 10 mg/kg, ip bid for 12 days; type: functional, organism-based
How it was run: (§1)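 Tumour cells implanted in the mammary gland. Dosing began at day 14, once tumours were palpable, after randomization into vehicle and treated groups of 4 mice each. Compound given intraperitoneally at 10 mg/kg twice a day for 12 consecutive days. Data are means of two independent experiments.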

[10] = tested on: 4T1; assay: Antitumor activity against mouse 4T1 cells implanted in Balb/c mouse mouse assessed as inhibition of tumor metastasis at 10 mg/kg, ip bid for 12 days measured post last dose by crystal violet staining based thioguanine clonogenic assay; type: functional, organism-based; how it was run: as §1
[11] = Half-life in human; type: ADME
[12] = tested on: 4T1; assay: Antitumor activity against mouse 4T1 cells implanted in BALB/c mouse assessed as reduction in tumour volume at 10 mg/kg, ip bid for 12 days by vernier caliper method; type: functional, organism-based; how it was run: as §1
[13] = Toxicity in Crl:CD Sprague-Dawley rat heart assessed as increase in cardiomyocytes cytoplasmic vacuolation at 200 mg/kg, po administered once daily for 5 days via gavage by hematoxylin and eosin staining based microscopic analysis; type: organism-based; settings: in vivo, 120 h
[14] = Toxicity in Crl:CD Sprague-Dawley rat heart assessed as hypereosinophilia at 200 mg/kg, po administered once daily via gavage for 5 days by hematoxylin and eosin staining based microscopic analysis; type: organism-based; settings: in vivo, 120 h
[15] = Toxicity in Crl:CD Sprague-Dawley rat heart assessed as interstitial expansion at 200 mg/kg, po administered once daily for 5 days via gavage by hematoxylin and eosin staining based microscopic analysis; type: organism-based; settings: in vivo, 120 h
[16] = Drug metabolism in Wistar Han rat liver microsomes assessed as pyridine N-oxidation at 50 uM measured after 60 mins […] by LC-ESI/MS analysis; type: ADME, Microsome; settings: 1 h
[17] = Drug metabolism in human liver microsomes assessed as pyridine N-oxidation at 50 uM measured after 60 mins […] by LC-ESI/MS analysis; type: ADME, Microsome; settings: 1 h
[18] = Drug metabolism in human liver microsomes assessed as aliphatic hydroxylation of paraffin linker at 50 uM measured after 60 mins […] by LC-ESI/MS analysis; type: ADME, Microsome; settings: 1 h
[19] = Drug metabolism in human liver microsomes assessed as oxidative N-dealkylation at 50 uM measured after 60 mins […] by LC-ESI/MS analysis; type: ADME, Microsome; settings: 1 h
[20] = tested on: Lymphocyte; assay: Genotoxicity in human primary lymphocytes assessed as induction of DNA damage up to 1000 uM by GreenScreen assay; type: toxicity, cell-based
[21] = Drug metabolism in Wistar Han rat liver microsomes assessed as aliphatic hydroxylation of paraffin linker at 50 uM measured after 60 mins […] by LC-ESI/MS analysis; type: ADME, Microsome; settings: 1 h
[22] = tested on: TK6; assay: Genotoxicity in human TK6 cells in presence of S9 fraction by GreenScreen assay; type: toxicity, cell-based
[23] = tested on: TK6; assay: Genotoxicity in human TK6 cells assessed as induction of DNA damage up to 1000 uM by GreenScreen assay; type: toxicity, cell-based
[24] = Drug metabolism in Wistar Han rat liver microsomes assessed as oxidative N-dealkylation at 50 uM measured after 60 mins […] by LC-ESI/MS analysis; type: ADME, Microsome; settings: 1 h
[25] = Thermodynamic solubility of compound in water after 24 hrs by LC-UV based shake flask method; type: physicochemical; settings: buffer
How it was run: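 Thermodynamic water solubility measured by saturation shake flask, with the concentration of the saturated solution reported.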

[26] = Kinetic aqueous solubility of the compound in 80:20 PBS/acetonitrile solution at 200 uM by HTS assay; type: physicochemical; settings: buffer
[27] = tested on: Lymphocyte; assay: Genotoxicity in human primary lymphocytes in presence of S9 fraction by GreenScreen assay; type: toxicity, cell-based
[28] = tested on: SH-SY5Y; assay: Cytotoxicity against human SH-SY5Y cells assessed as cell viability at 10 uM measured after 48 hrs by MTT assay relative to control; type: functional; settings: read-out: Activity

| IC50 [3] [nM] | solubility kinetic [6] [µM] | Structure (SMILES) | EC50 [1] [nM] | viability at 48 h, 1 µM [4] [%] | other results |
| --- | --- | --- | --- | --- | --- |
| 13.6 | 200 to 500 (≈ 109 to 271 µg/mL) | CN1CCN(Cc2cn(-c3ccccc3C(=O)NCCCCCCCn3cc(-c4cccnc4)nn3)nn2)CC1 | > 10000 | 87.7 | inhibition [2]: inactive; permeability [5]: < 1%; Selectivity ratio [7]: 200 |
| – | – | N#CN=C(NCCCCCCOc1ccc(Cl)cc1)Nc1ccncc1 [CHS-828] | – | – | Activity [8]: Non-Toxic; Activity [9]: Active; inhibition [10]: Active; half-life [11]: 2.1 h; Activity [12]: Active; Activity [13]: Non-Toxic; Activity [14]: Non-Toxic; Activity [15]: Non-Toxic |
| – | – | O=C(NCCCCCCCn1cc(-c2cccnc2)nn1)c1ccccc1-c1ccccc1 | – | – | Drug metabolism [16]: Metabolite_Detected; Drug metabolism [17]: Metabolite_Detected; Drug metabolism [18]: Metabolite_Detected; Drug metabolism [19]: Metabolite_Detected; Activity [20]: Non-Toxic; Drug metabolism [21]: Metabolite_Detected; MTC [22]: 125 µM; Activity [23]: Non-Toxic; Drug metabolism [24]: Metabolite_Detected; Therm_solubility [25]: Soluble; Kinetic_solubility [26]: Soluble; LEC [27]: 125 µM |
| 41.8 | 200 to 500 (≈ 109 to 272 µg/mL) | O=C(NCCCCCCCn1cc(-c2cccnc2)nn1)c1ccccc1-n1cc(CN2CCC(O)CC2)nn1 | > 10000 | 91.7 | inhibition [2]: 30%; permeability [5]: < 1%; Selectivity ratio [7]: 200 |
| 17.1 | 200 to 500 (≈ 106 to 264 µg/mL) | O=C(NCCCCCCCn1cc(-c2cccnc2)nn1)c1ccccc1-n1cc(CN2CCCCC2)nn1 | > 500 | 15.9 | – |
| > 500 | – | O=C(NCCCCCCCn1cc(-c2ccc[n+]([O-])c2)nn1)c1ccccc1-c1ccccc1 | – | 103 | – |
| 87.9 | – | NC(=O)c1ccccc1-c1ccccc1C(=O)NCCCCCCCn1cc(-c2cccnc2)nn1 | 289 | 65.7 | – |
| 49.6 | 200 to 500 (≈ 106 to 265 µg/mL) | O=C(NCCCCCCCn1cc(-c2cccnc2)nn1)c1ccccc1-n1cc(CN2CCOCC2)nn1 | > 500 | 30 | – |
| 25.4 | 200 to 500 (≈ 103 to 257 µg/mL) | O=C(NCCCCCCCn1cc(-c2cccnc2)nn1)c1ccccc1-n1cc(CN2CCCC2)nn1 | > 10000 | 88.9 | viability at 10 µM [28]: 61.9% |
| 42.5 | – | O=C(NCCCCCCCn1cc(-c2cccnc2)nn1)c1ccccc1-c1c[nH]nn1 | 86.5 | 23.5 | – |
| 38.5 | – | O=C(O)c1ccccc1-c1ccccc1C(=O)NCCCCCCCn1cc(-c2cccnc2)nn1 | > 500 | 80.9 | – |
